Data as given in ChEMBL document CHEMBL5661969, “Preclinical evaluation of a potent novel DNA-dependent protein kinase inhibitor NU7441” (Cancer Res, 2006).

What was measured:
[1] = Inhibition of DNA-PK in Chinese hamster DNA-PK proficient V3-YAC cells assessed as potentiation of etoposide-induced cytotoxicity by measuring fold change in etoposide LD90 at 0.5 umol/L measured after 16 hrs by crystal violet staining based assay relative to etoposide alone; design: species or system Cricetulus griseus; conditions: dose 0.5 µmol/L, condition cancer
Method in brief: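 V3-YAC Chinese hamster ovary cells (human DNA-PKcs YAC, kept in 500 μg/mL G-418), RPMI 1640/10% FBS. Cells reseeded drug-free, colonies crystal violet stained after 10–14 days; LD90 ratio without/with inhibitor (DMR90).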

[2] = Cytotoxicity against Chinese hamster DNA-PK proficient V3-YAC cells assessed as cell survival at 0.5 umol/L measured after 16 hrs by crystal violet staining based assay relative to control; type: toxicity, Cricetulus griseus; conditions: dose 0.5 µmol/L, read-out: Activity
Method in brief: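 Exponentially growing cells exposed 16 h to agent (0.5 or 1.0 μmol/L), with or without etoposide or doxorubicin, at 0.5% DMSO final; controls get DMSO alone. Cells are then trypsinized, reseeded at 100–100,000 per dish in drug-free medium and grown 10–14 days. Colonies stained with crystal violet and counted automatically.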

[3] = Growth inhibition of human LoVo cells measured after 5 days by crystal violet staining based assay; type: toxicity, cell-based; conditions: time 5 day
Method in brief: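 LoVo and SW620 cells in 96-well plates under 5-day continuous exposure to agent, and growth measured relative to control.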

SW-620 = assay: Induction of DNA damage in human SW620 cells assessed as formation of gammaH2AX phosphorylation foci per cell at 1 umol/L measured after 1 hr by DAPI staining based immunofluorescence microscopic analysis; type: toxicity; conditions: sw-620, 1 h, 1 µM, dose 1 µmol/L
Method in brief: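 SW620 cells on coverslips at 50–70% confluence, preincubated 1 h ± 1 μmol/L agent, then 1 μmol/L etoposide for 1 h, washed three times, and kept ± agent for up to 24 h. Fixation in −20 °C methanol, then anti-γH2AX Ser139 antibody with FITC secondary and DAPI mounting. Foci counted in 30 nuclei from three areas per sample, in triplicate.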

LoVo [4] = assay: Cell cycle arrest in human LoVo cells assessed as increase in G1-phase cell population at 1 umol/L measured after 1 hr by propidium iodide staining based flow cytometry relative to control; type: toxicity; conditions: 1 µM, dose 1 µmol/L
Method in brief: (§1)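 Asynchronous SW620 or LoVo cells, seeded 24 h earlier, given control or 1 μmol/L agent medium for 1 h before ionizing radiation, etoposide or doxorubicin, then incubated a further 16 h. Cells fixed in 70% ethanol, stained with propidium iodide (400 μg/mL) plus RNase (1 mg/mL), and analysed by 488 nm flow cytometry.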

LoVo [5] = assay: Cell cycle arrest in human LoVo cells assessed as reduction in S-phase cell population at 1 umol/L measured after 1 hr by propidium iodide staining based flow cytometry relative to control; type: toxicity; design: scale not given: the % may be the effect or the level left; conditions: 1 µM, dose 1 µmol/L; method in brief: as §1
[6] = Tmax in BALB/c mouse at 5 mg/kg, iv by HPLC analysis; type: ADME, organism-based; conditions: in vivo
Method in brief: (§2)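 Female BALB/c mice dosed 5 mg/kg i.v. in 10% DMSO/10% cyclodextrin in saline, or 10 mg/kg i.p. or orally at 1 mg/mL in 40% PEG400/saline. Plasma taken at 5, 10, 15, 30, 60, 90, 120, 180, 240 and 360 min, three mice per time. Acetonitrile precipitation, C18 HPLC with UV detection at 329 nm against a plasma standard curve. Parameters derived from mean concentrations.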

[7] = AUClast in BALB/c mouse at 5 mg/kg, iv by HPLC analysis; type: ADME, organism-based; conditions: in vivo; method in brief: as §2
[8] = Bioavailability in BALB/c mouse at 5 mg/kg, iv by HPLC analysis; type: ADME, organism-based; conditions: in vivo; method in brief: as §2
[9] = Cmax in BALB/c mouse at 10 mg/kg, po by HPLC analysis; type: ADME, organism-based; conditions: in vivo; method in brief: as §2
[10] = AUClast in BALB/c mouse at 10 mg/kg, po by HPLC analysis; type: ADME, organism-based; conditions: in vivo; method in brief: as §2
[11] = AUCinfinity in BALB/c mouse at 10 mg/kg, po by HPLC analysis; type: ADME, organism-based; conditions: in vivo; method in brief: as §2
[12] = Elimination half life in BALB/c mouse at 10 mg/kg, po by HPLC analysis; type: ADME, organism-based; conditions: in vivo, read-out: beta t1/2; method in brief: as §2
[13] = Clearance in BALB/c mouse at 10 mg/kg, po by HPLC analysis; type: ADME, organism-based; conditions: in vivo; method in brief: as §2
[14] = Oral bioavailability in BALB/c mouse at 10 mg/kg by HPLC analysis; type: ADME, organism-based; conditions: in vivo; method in brief: as §2
[15] = Cmax in BALB/c mouse at 10 mg/kg, ip by HPLC analysis; type: ADME, organism-based; conditions: in vivo; method in brief: as §2
[16] = Tmax in BALB/c mouse at 10 mg/kg, ip by HPLC analysis; type: ADME, organism-based; conditions: in vivo; method in brief: as §2
[17] = Elimination half life in BALB/c mouse at 10 mg/kg, ip by HPLC analysis; type: ADME, organism-based; conditions: in vivo, read-out: beta t1/2; method in brief: as §2
[18] = Clearance in BALB/c mouse at 10 mg/kg, ip by HPLC analysis; type: ADME, organism-based; conditions: in vivo; method in brief: as §2
[19] = Ratio of drug level in tumor to plasma of human SW620 cell xenografted athymic nude CD1 mouse at 10 mg/kg, ip measured after 60 mins by HPLC analysis; type: ADME, organism-based; conditions: tumor and plasma
Method in brief: (§3)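 Female CD-1 nu/nu mice bearing s.c. flank SW620 tumours (1×10^7 cells, ~650 mm³ at 10–14 days) given 10 mg/kg i.p. Tissues snap frozen, homogenised 1:3 in PBS. Acetonitrile precipitation, C18 HPLC with acetate pH 5/acetonitrile 75:25 mobile phase, UV 329 nm; tissue levels by method of addition. Tissue/plasma ratio, mean of three mice per time.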

[20] = Ratio of drug level in tumor to plasma of human SW620 cell xenografted athymic nude CD1 mouse at 10 mg/kg, ip measured after 90 mins by HPLC analysis; type: ADME, organism-based; conditions: tumor and plasma; method in brief: as §3
[21] = Ratio of drug level in brain to plasma of human SW620 cell xenografted athymic nude CD1 mouse at 10 mg/kg, ip measured after 90 mins by HPLC analysis; type: ADME, organism-based; conditions: brain and plasma, read-out: BPR; method in brief: as §3
[22] = Ratio of drug level in kidney to plasma of human SW620 cell xenografted athymic nude CD1 mouse at 10 mg/kg, ip measured after 60 mins by HPLC analysis; type: ADME, organism-based; method in brief: as §3
[23] = Ratio of drug level in liver to plasma of human SW620 cell xenografted athymic nude CD1 mouse at 10 mg/kg, ip measured after 30 mins by HPLC analysis; type: ADME, organism-based; method in brief: as §3
[24] = Ratio of drug level in liver to plasma of human SW620 cell xenografted athymic nude CD1 mouse at 10 mg/kg, ip measured after 90 mins by HPLC analysis; type: ADME, organism-based; method in brief: as §3
[25] = Ratio of drug level in liver to plasma of human SW620 cell xenografted athymic nude CD1 mouse at 10 mg/kg, ip measured after 240 mins by HPLC analysis; type: ADME, organism-based; method in brief: as §3
[26] = Ratio of drug level in spleen to plasma of human SW620 cell xenografted athymic nude CD1 mouse at 10 mg/kg, ip measured after 15 mins by HPLC analysis; type: ADME, organism-based; method in brief: as §3
[27] = target: DNA-dependent protein kinase catalytic subunit (Homo sapiens, UniProt P78527); conditions: SW620, dose 1.0 µmol/L, time 17.0 hrs
DNA-dependent protein kinase catalytic subunit, sequence (P78527 whole entry): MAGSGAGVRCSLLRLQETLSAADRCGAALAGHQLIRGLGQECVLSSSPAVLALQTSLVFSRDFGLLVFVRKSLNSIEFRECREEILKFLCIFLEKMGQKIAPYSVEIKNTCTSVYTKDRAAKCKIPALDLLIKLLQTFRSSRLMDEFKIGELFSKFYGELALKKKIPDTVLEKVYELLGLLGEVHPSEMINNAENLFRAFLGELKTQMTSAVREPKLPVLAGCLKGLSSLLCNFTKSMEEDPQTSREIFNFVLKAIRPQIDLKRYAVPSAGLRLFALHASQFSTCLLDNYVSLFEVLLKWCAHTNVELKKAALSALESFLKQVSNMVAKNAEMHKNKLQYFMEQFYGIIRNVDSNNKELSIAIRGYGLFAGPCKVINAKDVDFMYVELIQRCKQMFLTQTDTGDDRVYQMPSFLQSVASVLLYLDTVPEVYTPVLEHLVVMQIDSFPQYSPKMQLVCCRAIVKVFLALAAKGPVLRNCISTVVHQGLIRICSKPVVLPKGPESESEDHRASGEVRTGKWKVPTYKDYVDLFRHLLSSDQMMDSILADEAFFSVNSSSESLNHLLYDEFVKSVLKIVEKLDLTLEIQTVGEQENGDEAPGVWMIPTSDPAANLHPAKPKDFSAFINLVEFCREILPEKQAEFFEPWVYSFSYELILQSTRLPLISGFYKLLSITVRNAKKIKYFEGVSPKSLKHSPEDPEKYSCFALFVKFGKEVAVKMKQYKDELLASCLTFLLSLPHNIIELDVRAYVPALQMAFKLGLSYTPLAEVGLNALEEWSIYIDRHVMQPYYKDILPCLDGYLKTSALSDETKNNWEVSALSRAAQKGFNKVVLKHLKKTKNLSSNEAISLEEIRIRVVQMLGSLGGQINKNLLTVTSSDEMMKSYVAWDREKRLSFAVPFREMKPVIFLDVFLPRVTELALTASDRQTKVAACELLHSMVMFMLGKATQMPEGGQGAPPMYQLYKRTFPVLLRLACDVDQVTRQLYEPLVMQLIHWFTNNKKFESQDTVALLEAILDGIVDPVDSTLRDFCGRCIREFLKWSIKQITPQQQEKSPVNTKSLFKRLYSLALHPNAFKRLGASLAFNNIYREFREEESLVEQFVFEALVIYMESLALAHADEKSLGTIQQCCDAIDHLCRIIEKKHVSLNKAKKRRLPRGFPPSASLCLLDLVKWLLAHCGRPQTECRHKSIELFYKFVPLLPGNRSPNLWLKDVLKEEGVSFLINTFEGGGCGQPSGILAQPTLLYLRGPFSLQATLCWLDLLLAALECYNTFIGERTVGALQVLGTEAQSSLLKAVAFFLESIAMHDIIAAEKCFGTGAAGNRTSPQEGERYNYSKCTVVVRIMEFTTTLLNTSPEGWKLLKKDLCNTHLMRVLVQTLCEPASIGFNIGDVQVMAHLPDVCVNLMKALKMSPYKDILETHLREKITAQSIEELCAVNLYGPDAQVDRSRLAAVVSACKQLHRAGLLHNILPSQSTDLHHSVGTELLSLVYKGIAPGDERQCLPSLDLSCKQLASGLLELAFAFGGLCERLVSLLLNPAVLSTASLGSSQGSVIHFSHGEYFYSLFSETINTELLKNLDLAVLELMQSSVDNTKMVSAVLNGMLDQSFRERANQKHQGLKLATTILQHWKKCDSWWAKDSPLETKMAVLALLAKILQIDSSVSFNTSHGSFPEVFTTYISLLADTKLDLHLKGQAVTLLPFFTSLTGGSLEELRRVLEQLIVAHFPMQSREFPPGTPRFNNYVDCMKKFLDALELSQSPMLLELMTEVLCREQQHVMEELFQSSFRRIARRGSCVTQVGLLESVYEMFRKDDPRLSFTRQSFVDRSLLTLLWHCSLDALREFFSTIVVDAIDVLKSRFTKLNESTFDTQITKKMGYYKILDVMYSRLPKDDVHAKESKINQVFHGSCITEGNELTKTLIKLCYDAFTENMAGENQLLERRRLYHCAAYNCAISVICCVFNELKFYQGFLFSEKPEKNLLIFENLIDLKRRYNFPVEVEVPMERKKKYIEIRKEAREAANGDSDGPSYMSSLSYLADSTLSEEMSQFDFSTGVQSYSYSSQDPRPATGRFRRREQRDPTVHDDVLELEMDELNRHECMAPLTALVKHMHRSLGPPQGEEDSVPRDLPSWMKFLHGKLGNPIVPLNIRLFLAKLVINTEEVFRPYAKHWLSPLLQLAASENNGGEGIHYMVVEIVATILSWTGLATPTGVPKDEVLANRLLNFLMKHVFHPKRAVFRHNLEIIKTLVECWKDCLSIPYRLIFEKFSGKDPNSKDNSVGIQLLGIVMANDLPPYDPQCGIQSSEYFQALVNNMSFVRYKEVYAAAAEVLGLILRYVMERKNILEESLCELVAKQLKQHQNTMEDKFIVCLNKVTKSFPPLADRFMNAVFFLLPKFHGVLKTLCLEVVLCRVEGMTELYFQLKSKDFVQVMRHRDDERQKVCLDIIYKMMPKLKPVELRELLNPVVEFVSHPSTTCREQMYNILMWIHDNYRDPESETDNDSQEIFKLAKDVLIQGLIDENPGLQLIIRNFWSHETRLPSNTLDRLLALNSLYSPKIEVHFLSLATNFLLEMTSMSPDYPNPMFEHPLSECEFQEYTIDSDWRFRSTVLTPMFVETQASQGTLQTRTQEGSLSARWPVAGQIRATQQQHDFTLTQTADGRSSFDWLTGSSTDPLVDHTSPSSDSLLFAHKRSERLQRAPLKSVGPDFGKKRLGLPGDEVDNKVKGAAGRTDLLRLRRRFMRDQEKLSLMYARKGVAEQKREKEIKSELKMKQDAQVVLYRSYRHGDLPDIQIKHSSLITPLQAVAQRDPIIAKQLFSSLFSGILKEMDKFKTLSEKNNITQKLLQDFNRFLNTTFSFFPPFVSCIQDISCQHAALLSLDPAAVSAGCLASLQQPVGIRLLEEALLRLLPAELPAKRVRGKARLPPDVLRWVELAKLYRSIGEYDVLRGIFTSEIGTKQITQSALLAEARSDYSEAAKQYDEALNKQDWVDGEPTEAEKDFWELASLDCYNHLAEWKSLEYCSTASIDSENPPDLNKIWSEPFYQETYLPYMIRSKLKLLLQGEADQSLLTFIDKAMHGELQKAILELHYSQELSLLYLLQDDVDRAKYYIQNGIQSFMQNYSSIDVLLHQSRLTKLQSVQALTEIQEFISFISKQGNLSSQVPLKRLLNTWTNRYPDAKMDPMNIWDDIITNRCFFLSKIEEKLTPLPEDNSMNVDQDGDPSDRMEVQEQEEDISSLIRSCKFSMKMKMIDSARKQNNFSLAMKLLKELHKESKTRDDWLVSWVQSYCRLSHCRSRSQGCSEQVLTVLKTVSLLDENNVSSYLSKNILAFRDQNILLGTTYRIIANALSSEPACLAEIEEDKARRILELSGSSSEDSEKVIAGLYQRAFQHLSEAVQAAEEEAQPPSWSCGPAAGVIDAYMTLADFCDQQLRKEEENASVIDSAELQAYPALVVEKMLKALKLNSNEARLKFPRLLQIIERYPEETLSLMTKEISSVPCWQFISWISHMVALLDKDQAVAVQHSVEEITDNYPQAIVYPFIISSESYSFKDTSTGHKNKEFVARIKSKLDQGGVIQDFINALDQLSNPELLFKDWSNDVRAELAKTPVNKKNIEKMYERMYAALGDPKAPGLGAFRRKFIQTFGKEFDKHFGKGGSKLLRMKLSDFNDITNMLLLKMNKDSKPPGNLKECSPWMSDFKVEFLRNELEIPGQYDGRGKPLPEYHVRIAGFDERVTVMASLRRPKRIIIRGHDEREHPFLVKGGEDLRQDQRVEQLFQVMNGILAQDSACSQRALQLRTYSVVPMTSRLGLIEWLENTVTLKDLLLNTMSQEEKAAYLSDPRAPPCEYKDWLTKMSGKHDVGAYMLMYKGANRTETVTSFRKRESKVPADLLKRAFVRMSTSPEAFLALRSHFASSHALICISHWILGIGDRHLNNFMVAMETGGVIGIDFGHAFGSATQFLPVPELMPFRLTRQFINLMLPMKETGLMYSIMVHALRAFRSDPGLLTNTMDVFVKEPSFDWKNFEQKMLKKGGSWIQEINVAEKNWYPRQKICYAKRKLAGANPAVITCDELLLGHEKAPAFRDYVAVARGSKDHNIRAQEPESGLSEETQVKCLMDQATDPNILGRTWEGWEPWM

O=c1cc(N2CCOCC2)oc2c(-c3cccc4c3sc3ccccc34)cccc12
fold change (FC) [1]: 2.3
viability at 16 h, 0.5 µM [2]: 97%
GI50 at 120 h [3]: 520 nM
Activity (SW-620): 0.13
Activity (LoVo [4]): 54%
Activity (LoVo [5]): 72%
Tmax [6]: 5 min
AUC(0-t) [7]: 1270 ng·h/mL
F [8]: 100%
Cmax [9]: 500 ng/mL
AUC(0-t) [10]: 817 ng·h/mL
AUC(0-inf) [11]: 1200 ng·h/mL
half-life [12]: 127 min
CL/F [13]: 140 mL/min/kg
bioavailability [14]: 33%
Cmax [15]: 2400 ng/mL
Tmax [16]: 5 min
half-life [17]: 53 min
CL/F [18]: 66 mL/min/kg
Kp at 1 h [19]: 0.44
Kp at 1.5 h [20]: 1.5
Kp at 1.5 h [21]: 3
Kp at 1 h [22]: 3.6
Kp at 0.5 h [23]: 11
Kp at 1.5 h [24]: 19
Kp at 4 h [25]: 5
Kp at 0.25 h [26]: 4.6
LD90 [27]: 1.1 Gy
